Measured values published in ChEMBL document CHEMBL2331329, “Synthesis and biological evaluation of 2-(alkoxycarbonyl)-3-anilinobenzo[b]thiophenes and thieno[2,3-b]pyridines as new potent anticancer agents” (J Med Chem, 2013).
pIC50: −log10 of the molar value. Calls of active or inactive are those of the source. No cut-off for these calls is given here.

How the values were obtained:
Bos taurus [1] = species: Bos taurus; experiment: Displacement of [3H]colchicine from bovine brain tubulin at 1 uM after 20 mins by turbidimetric analysis
[2] = Inhibition of bovine brain tubulin polymerization after 20 mins by turbidimetric analysis; parameters: species or system Bos taurus
Outline: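 Bovine brain tubulin (10 μM) preincubated with varying compound concentrations in glutamate buffer at 30 °C, chilled to 0 °C, 0.4 mM GTP added, then warmed to 30 °C in a recording spectrophotometer.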

HeLa [3] = experiment: Cytotoxicity against human HeLa cells after 72 hrs by MTT assay; type: functional, cell-based
HeLa [4] = experiment: Induction of apoptosis in human HeLa cells assessed as ROS production at 10 to 100 nM after 24 to 48 hrs by HE staining-based flow cytometry relative to control; type: functional, cell-based
Outline: (§1)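 HeLa cells treated 24 or 48 h, then stained with H2-DCFDA or hydroethidine. ROS read by flow cytometry against untreated control. Mean ± SEM of three independent experiments.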

HT-29 [5] = experiment: Cell cycle arrest in human HT-29 cells assessed as accumulation at G2/M phase at >20 nM after 24 hrs by propidium iodide staining-based flow cytometry; type: functional
Outline: (§2)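 Jurkat, HT-29 and HeLa cells in exponential growth (5 × 10^5 cells) treated 24 h at a range of concentrations. Fixed in ice-cold 70% ethanol, lysed with buffer containing RNase A and 0.1% Triton X-100, stained with propidium iodide. DNA content read by flow cytometry and the percentage of cells per cycle phase derived from DNA histograms.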

HT-29 [6] = experiment: Cytotoxicity against human HT-29 cells after 72 hrs by MTT assay; type: functional, cell-based; settings: HT-29, 72 h
HeLa [7] = experiment: Induction of apoptosis in human HeLa cells assessed as mitochondrial membrane depolarization after 24 to 48 hrs by JC-1 staining; type: functional, cell-based
Outline: (§3)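 HeLa cells treated 24 or 48 h, then stained with the potentiometric dye JC-1. Proportion of cells with depolarised mitochondria read by flow cytometry. Mean ± SEM of three independent experiments.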

HeLa [8] = experiment: Induction of apoptosis in human HeLa cells assessed as ROS production at 10 to 100 nM after 24 to 48 hrs by H2-DCFDA staining-based flow cytometry relative to control; type: functional, cell-based; outline: as §1
Jurkat [9] = experiment: Cell cycle arrest in human Jurkat cells assessed as accumulation at G2/M phase at 20 nM after 24 hrs by propidium iodide staining-based flow cytometry; type: functional; outline: as §2
Bos taurus [10] = species: Bos taurus; experiment: Displacement of [3H]colchicine from bovine brain tubulin at 5 uM after 20 mins by turbidimetric analysis
HeLa [11] = experiment: Induction of apoptosis in human HeLa cells assessed as mitochondrial membrane depolarization at 10 to 100 nM by JC-1 staining; type: functional, cell-based; settings: TDE = time-dependent effect; outline: as §3
Jurkat [12] = experiment: Cell cycle arrest in human Jurkat cells assessed as accumulation at G2/M phase at >20 nM after 24 hrs by propidium iodide staining-based flow cytometry; type: functional; outline: as §2
A549 [13] = experiment: Cytotoxicity against human A549 cells after 72 hrs by MTT assay; type: functional, cell-based; settings: A549, 72 h
HeLa [14] = experiment: Cell cycle arrest in human HeLa cells assessed as accumulation at G2/M phase at 20 nM after 24 hrs by propidium iodide staining-based flow cytometry; type: functional; outline: as §2
LoVo [15] = experiment: Resistance index, ratio of IC50 for human LoVo/DX cells to IC50 for human LoVo cells; type: functional
Outline: (§4)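 MTT viability test: 8 × 10^3 cells per well settled 18 h at 37 °C, 5% CO2, then given fresh medium with compound (from 10 mM DMSO stocks, final DMSO ≤0.25%) for 72 h. […] CEMVbl-100 is a vinblastine-selected P-gp line; LoVoDoxo is grown in Ham's F12 with 0.1 μg/mL doxorubicin. Resistance index = resistant IC50/parental IC50.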

CCRF-CEM [16] = experiment: Cytotoxicity against human CEM cells after 72 hrs by MTT assay; type: functional, cell-based; outline: as §4
MCF7 = experiment: Cytotoxicity against human MCF7 cells after 72 hrs by MTT assay; type: functional, cell-based; settings: MCF7, 72 h
PBL = experiment: Cytotoxicity against human PHA-stimulated PBL cells after 72 hrs by MTT assay; type: cell-based
Outline: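 Peripheral blood lymphocytes from healthy donors isolated on a Lymphoprep gradient and rested overnight in RPMI-1640 with 10% FBS. Nonadherent cells at 5 × 10^5 cells/mL, with 2.5 μg/mL PHA for proliferating cultures or without it for resting ones. Compound exposure 72 h, viability by MTT. Mean ± SEM of three experiments.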

HT-29 [17] = experiment: Cell cycle arrest in human HT-29 cells assessed as accumulation at G2/M phase at 20 nM after 24 hrs by propidium iodide staining-based flow cytometry; type: functional; outline: as §2
Jurkat [18] = experiment: Cytotoxicity against human Jurkat cells after 72 hrs by MTT assay; type: functional, cell-based
Outline: (§5)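 Cells plated at 8 × 10^3 per well, 18 h at 37 °C, 5% CO2, then fresh medium with graded compound concentrations (DMSO ≤0.25%) for 72 h. Jurkat, SEM, HL-60 grown in RPMI-1640; A549, HeLa, HT-29, MCF-7 in DMEM; 10% FBS with penicillin/streptomycin. MTT viability read-out; IC50 vs 0.25% DMSO controls; mean ± SE of at least three independent experiments.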

HL-60 = experiment: Cytotoxicity against human HL60 cells after 72 hrs by MTT assay; type: functional, cell-based; settings: HL-60, 72 h
HeLa [19] = experiment: Induction of apoptosis in human HeLa cells assessed as early apoptotic cells at 10 to 100 nM by annexin V-FITC and propidium iodide staining-based flow cytometry; type: functional, cell-based; settings: TDE = time-dependent effect
Outline: (§6)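 HeLa cells treated 24 or 48 h, then co-labelled with annexin-V–FITC and propidium iodide. Flow cytometry with 488 nm excitation and emission at 525 nm (FITC) and 585 nm (PI); early apoptotic cells counted as annexin-V+/PI−. Mean ± SEM of three independent experiments.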

[20] = Cytotoxicity against human A549-T12 cells after 72 hrs by MTT assay; type: functional, cell-based; settings: A549, 72 h
Outline: (§7)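 Mean ± SE of at least three independent experiments. Resistance ratio = IC50 in resistant line/IC50 in nonresistant line.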

HeLa [21] = experiment: Induction of apoptosis in human HeLa cells assessed as early apoptotic cells after 24 to 48 hrs by annexin V-FITC/Propidium iodide staining-based flow cytometry; type: functional, cell-based; outline: as §6
[22] = Cytotoxicity against human CEM/VBL100 cells after 72 hrs by MTT assay; type: functional, cell-based; settings: CEM/VBL100, 72 h; outline: as §4
LoVo [23] = experiment: Cytotoxicity against human LoVo cells after 72 hrs by MTT assay; type: functional, cell-based; outline: as §4
Jurkat [24] = experiment: Cell cycle arrest in human Jurkat cells assessed as accumulation at G2/M phase after 24 hrs by propidium iodide staining-based flow cytometry; type: functional; outline: as §2
A549 [25] = experiment: Resistance index, ratio of IC50 for human A549-T12 cells to IC50 for human A549 cells; type: functional; outline: as §7
HT-29 [26] = experiment: Cell cycle arrest in human HT-29 cells assessed as accumulation at G2/M phase after 24 hrs by propidium iodide staining-based flow cytometry; type: functional; outline: as §2
CCRF-CEM [27] = experiment: Resistance index, ratio of IC50 for human CEM/VBL100 cells to IC50 for human CEM cells; type: functional; outline: as §4
HeLa [28] = experiment: Cell cycle arrest in human HeLa cells assessed as accumulation at G2/M phase at >20 nM after 24 hrs by propidium iodide staining-based flow cytometry; type: functional; outline: as §2
[29] = Cytotoxicity against human SEM cells after 72 hrs by MTT assay; type: functional, cell-based; outline: as §5
HeLa [30] = experiment: Cell cycle arrest in human HeLa cells assessed as accumulation at G2/M phase after 24 hrs by propidium iodide staining-based flow cytometry; type: functional; outline: as §2
[31] = Cytotoxicity against human LoVo/DX cells after 72 hrs by MTT assay; type: functional, cell-based; outline: as §4

COC(=O)c1sc2nc(C)ccc2c1Nc1cc(OC)c(OC)c(OC)c1
inhibition (Bos taurus [1]): 78% | pIC50 [2]: 6.15 | pIC50 (HeLa [3]): 9.74 | Activity (HeLa [4]): Active | Activity (HT-29 [5]): >80% | pIC50 (HT-29 [6]): 9.46 | Activity (HeLa [7]): Dose-dependent effect | Activity (HeLa [8]): Active | Activity (Jurkat [9]): Active | inhibition (Bos taurus [10]): 95% | Activity (HeLa [11]): tde | Activity (Jurkat [12]): >80% | pIC50 (A549 [13]): 7.79 | Activity (HeLa [14]): Active | Ratio IC50 (LoVo [15]): 0.3 | pIC50 (CCRF-CEM [16]): 8.55 | pIC50 (MCF7): 9.28 | pIC50 (PBL): 5.47 | Activity (HT-29 [17]): Active | pIC50 (Jurkat [18]): 9.22 | pIC50 (HL-60): 9.40 | Activity (HeLa [19]): tde | pIC50 [20]: 7.71 | Activity (HeLa [21]): Dose-dependent effect | pIC50 [22]: 8.38 | pIC50 (LoVo [23]): 8.72 | Activity (Jurkat [24]): Dose-dependent effect | Ratio IC50 (A549 [25]): 1.2 | Activity (HT-29 [26]): Dose-dependent effect | Ratio IC50 (CCRF-CEM [27]): 1.5 | Activity (HeLa [28]): >80% | pIC50 [29]: 9.30 | Activity (HeLa [30]): Dose-dependent effect | pIC50 [31]: 9.30
